# Experimental data reported in ChEMBL document CHEMBL4477203 (J Med Chem, 2016).
# Numbered stars: 1 amine (or outer) side, 2 acyl side, 3 side chain; on linkers, the order of the positions; unused ones are H or OH. Bridge positions count the residues as written; N and C are the ends. Square brackets hold non-standard residues; d marks the D form. Peptide text beside a SMILES is read from it. I, II: the chains in the order shown. X2 = NCCCCNC(=O)/N=C(\N)NCCC[C@H](N[*:1])C(=O)[*:2]; Suberoyl = O=C(CCCCCCC(=O)[*:2])[*:1]
# What was measured:
# [1] = molecular target: T1, Neuropeptide Y receptor type 4 (Homo sapiens, UniProt P50391); assay: Agonist activity at human NPY Y4 receptor expressed in HEK293 cells co-expressing CRE-Luc gene assessed as inhibition of forskolin stimulated luciferase activity after 4.5 hrs by luminescence assay; format: functional, cell-based
# T1 sequence (P50391 whole entry): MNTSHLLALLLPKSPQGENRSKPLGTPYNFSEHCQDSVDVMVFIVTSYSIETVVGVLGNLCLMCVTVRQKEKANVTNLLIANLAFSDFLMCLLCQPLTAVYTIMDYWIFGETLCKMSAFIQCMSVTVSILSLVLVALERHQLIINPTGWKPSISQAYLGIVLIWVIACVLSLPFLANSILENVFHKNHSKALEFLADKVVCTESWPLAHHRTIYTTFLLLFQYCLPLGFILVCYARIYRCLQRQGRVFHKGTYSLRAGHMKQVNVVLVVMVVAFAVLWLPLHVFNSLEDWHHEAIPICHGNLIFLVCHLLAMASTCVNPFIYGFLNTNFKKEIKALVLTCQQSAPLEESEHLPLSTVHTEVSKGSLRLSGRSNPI
# How it was run: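 HEK293 cells stably co-transfected with a CRE-controlled firefly luciferase reporter and hY4R, tested in phenol-red-free DMEM, pH 7.4. The maximal inhibition by PP was set to 0% activity (α = 1.0). Data are means ± SEM of at least 3 experiments in triplicate.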
# [2] = molecular target: T1, Neuropeptide Y receptor type 4; assay: Intrinsic activity at human NPY Y4 receptor expressed in HEK293 cells co-expressing CRE-Luc gene assessed as inhibition of forskolin stimulated luciferase activity after 4.5 hrs by luminescence assay relative to pancreatic polypeptide; format: functional, cell-based
# How it was run: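 HEK293 cells stably co-transfected with a CRE-controlled firefly luciferase reporter and hY4R, tested in phenol-red-free DMEM, pH 7.4. […] The maximal inhibition by PP was set to 0% activity (α = 1.0). Data are means ± SEM of at least 3 experiments in triplicate.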
# [3] = molecular target: T1, Neuropeptide Y receptor type 4; assay: Intrinsic activity at human NPY Y4 receptor expressed in CHO cells co-expressing Gqi5-mtAEQ assessed as induction of calcium mobilization by aequorin luminescence assay relative to pancreatic polypeptide; format: functional, cell-based
# How it was run: (§1)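 Luminescence was integrated as area under the curve and normalized to the response to 1 µM PP. Data are means ± SEM of at least 3 independent experiments, each run in triplicate.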
# [4] = molecular target: T1, Neuropeptide Y receptor type 4; assay: Displacement of [3H](2R,7R)-10 from human NPY Y4 receptor expressed in CHO cells co-expressing Gqi5-mtAEQ after 90 mins in presence of L-15 medium by liquid scintillation counting; format: cell-based
# [5] = molecular target: T1, Neuropeptide Y receptor type 4; assay: Displacement of [3H]18 from human NPY Y4 receptor expressed in CHO cells co-expressing Gqi5-mtAEQ after 90 mins by liquid scintillation counting; format: cell-based
# [6] = molecular target: T2, Neuropeptide Y receptor type 1 (Homo sapiens) (UniProt P25929); assay: Antagonist activity at human NPY Y1 receptor expressed in human HEL cells assessed as inhibition of the pNPY-stimulated intracellular [Ca2+] mobilization by Fura-2 based luminescence spectrometry; format: functional, cell-based
# T2 sequence (whole entry): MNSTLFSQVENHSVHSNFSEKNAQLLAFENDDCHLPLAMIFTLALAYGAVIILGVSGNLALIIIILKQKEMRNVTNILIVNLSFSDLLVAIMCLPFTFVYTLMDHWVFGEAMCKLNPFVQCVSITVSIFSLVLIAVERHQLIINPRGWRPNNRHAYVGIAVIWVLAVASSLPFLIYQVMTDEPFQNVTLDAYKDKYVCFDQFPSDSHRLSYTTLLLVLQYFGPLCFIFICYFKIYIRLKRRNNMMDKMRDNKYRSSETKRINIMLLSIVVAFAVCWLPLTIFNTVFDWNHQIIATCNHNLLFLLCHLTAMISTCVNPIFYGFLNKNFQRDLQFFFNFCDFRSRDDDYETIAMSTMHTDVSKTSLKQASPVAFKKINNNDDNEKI
# How it was run: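 Functional Y1R assay on HEL cells, which express Y1R endogenously. Intracellular Ca2+ was read with Fura-2 on a luminescence spectrometer. Antagonism is expressed as Kb.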
# [7] = molecular target: T1, Neuropeptide Y receptor type 4; assay: Displacement of [3H](2R,7R)-10 from human NPY Y4 receptor expressed in CHO cells co-expressing Gqi5-mtAEQ after 90 mins in presence of sodium-free HEPES buffer by liquid scintillation counting; format: cell-based
# [8] = molecular target: T1, Neuropeptide Y receptor type 4; assay: (§2) Binding affinity to human NPY Y4 receptor expressed in CHO cells co-expressing Gqi5-mtAEQ assessed as slow dissociation half life t1/2(2) at 1.5 uM incubated for 2 hrs in presence of 200-fold excess of (2R,7R)-Diaminooctanedioyl-bis(Tyr-Arg-Leu-Arg-Tyr-amide)Hexa(hydrotrifluoroacetate) by liquid scintillation counting; format: cell-based; settings: tested as the 3H-labelled form
# [9] = molecular target: T1, Neuropeptide Y receptor type 4; assay: Agonist activity at human NPY Y4 receptor expressed in CHO cells co-expressing Gqi5-mtAEQ assessed as induction of calcium mobilization by aequorin luminescence assay; format: functional, cell-based; how it was run: as §1
# [10] = molecular target: T3, Neuropeptide Y receptor type 1 (Homo sapiens, UniProt P25929); assay: Displacement of [3H]UR-MK136 from human NPY Y1 receptor expressed in human MCF7 cells by liquid scintillation counting; format: cell-based
# T3 sequence (P25929 whole entry): T2 sequence (whole entry)
# [11] = molecular target: T4, Neuropeptide Y receptor type 2 (Homo sapiens, UniProt P49146); assay: Displacement of [3H]propionyl-pNPY from human NPY Y2 receptor expressed in CHO cells co-expressing Gqi5-mtAEQ after 90 mins by liquid scintillation counting; format: cell-based
# T4 sequence (P49146 whole entry): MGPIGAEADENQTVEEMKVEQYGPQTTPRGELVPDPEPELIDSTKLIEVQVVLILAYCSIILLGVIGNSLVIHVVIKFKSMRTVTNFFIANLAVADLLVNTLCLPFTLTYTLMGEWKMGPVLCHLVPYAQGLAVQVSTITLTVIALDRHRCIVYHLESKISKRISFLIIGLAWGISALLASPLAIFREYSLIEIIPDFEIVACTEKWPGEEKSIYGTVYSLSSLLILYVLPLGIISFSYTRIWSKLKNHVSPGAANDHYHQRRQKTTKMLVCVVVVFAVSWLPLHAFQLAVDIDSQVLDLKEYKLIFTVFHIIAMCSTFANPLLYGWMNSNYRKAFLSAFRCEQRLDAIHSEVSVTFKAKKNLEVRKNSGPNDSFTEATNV
# How it was run: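 Adherent CHO-hY2R-Gqi5-mtAEQ cells in buffer I with 1% BSA and 0.1 mg/mL bacitracin at 22 °C. […] Incubation was 90 min, followed by two ice-cold washes, lysis and scintillation counting.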
# [12] = molecular target: T1, Neuropeptide Y receptor type 4; assay: Binding affinity to human NPY Y4 receptor expressed in CHO cells co-expressing Gqi5-mtAEQ assessed as unspecific binding in presence of (2R,7R)-Diaminooctanedioyl-bis(Tyr-Arg-Leu-Arg-Tyr-amide)Hexa(hydrotrifluoroacetate) by liquid scintillation counting; format: cell-based; settings: tested as the 3H-labelled form
# [13] = molecular target: T1, Neuropeptide Y receptor type 4; assay: Binding affinity to human NPY Y4 receptor expressed in CHO cells co-expressing Gqi5-mtAEQ assessed as fast dissociation rate constant preincubated for 2 hrs followed by addition of (2R,7R)-Diaminooctanedioyl-bis(Tyr-Arg-Leu-Arg-Tyr-amide)Hexa(hydrotrifluoroacetate) by liquid scintillation counting; format: cell-based; settings: tested as the 3H-labelled form
# [14] = molecular target: T1, Neuropeptide Y receptor type 4; assay: Binding affinity to human NPY Y4 receptor expressed in CHO cells co-expressing Gqi5-mtAEQ assessed as time required for complete association by liquid scintillation counting; format: cell-based; settings: tested as the 3H-labelled form
# How it was run: (§3)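 Adherent CHO-hY4-Gqi5-mtAEQ cells (about 90% confluent) in buffer I with 1% BSA and 0.1 mg/mL bacitracin at 22 °C. Tritiated radioligand was applied at 1.5 nM for 2–180 min. Wells were washed twice with ice-cold buffer I, lysed and counted. kobs was taken from ln[Beq/(Beq-Bt)] versus time. Data are means of 3 experiments in triplicate.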
# [15] = molecular target: T1, Neuropeptide Y receptor type 4; assay: Binding affinity to human NPY Y4 receptor expressed in CHO cells co-expressing Gqi5-mtAEQ assessed as apparent association rate constant after 2 to 180 mins by liquid scintillation counting; format: cell-based; settings: tested as the 3H-labelled form; how it was run: as §3
# [16] = molecular target: T1, Neuropeptide Y receptor type 4; assay: Binding affinity to human NPY Y4 receptor expressed in CHO cells co-expressing Gqi5-mtAEQ assessed as slow dissociation rate constant preincubated for 2 hrs followed by addition of (2R,7R)-Diaminooctanedioyl-bis(Tyr-Arg-Leu-Arg-Tyr-amide)Hexa(hydrotrifluoroacetate) by liquid scintillation counting; format: cell-based; settings: tested as the 3H-labelled form
# [17] = molecular target: T1, Neuropeptide Y receptor type 4; assay: as §2, with “fast” for “slow”, “t1/2(1)” for “t1/2(2)”; format: cell-based; settings: tested as the 3H-labelled form
# [18] = molecular target: T5, Neuropeptide Y receptor type 5 (Homo sapiens, UniProt Q15761); assay: Displacement of [3H]propionyl-pNPY from human NPY Y5 receptor expressed in human HEC1b cells after 120 mins by liquid scintillation counting; format: cell-based
# T5 sequence (Q15761 whole entry): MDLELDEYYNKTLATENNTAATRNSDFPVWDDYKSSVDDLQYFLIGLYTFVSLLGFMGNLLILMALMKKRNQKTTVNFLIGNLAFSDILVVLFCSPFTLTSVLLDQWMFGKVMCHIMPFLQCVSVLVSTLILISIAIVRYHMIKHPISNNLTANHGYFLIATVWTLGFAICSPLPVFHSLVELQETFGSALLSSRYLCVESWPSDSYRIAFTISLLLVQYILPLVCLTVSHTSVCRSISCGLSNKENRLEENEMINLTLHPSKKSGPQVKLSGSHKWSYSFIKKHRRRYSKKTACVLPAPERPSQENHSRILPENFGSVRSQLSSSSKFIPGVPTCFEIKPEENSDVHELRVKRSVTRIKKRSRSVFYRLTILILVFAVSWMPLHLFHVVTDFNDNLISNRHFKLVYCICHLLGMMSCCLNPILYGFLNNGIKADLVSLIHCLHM
# How it was run: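 Adherent HEC-1B-hY5 cells in buffer II with 1% BSA and 0.1 mg/mL bacitracin at 22 °C. […] Incubation was 120 min, followed by ice-cold washes, lysis and scintillation counting.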
# [19] = molecular target: T1, Neuropeptide Y receptor type 4; assay: as §2, with “constant” for “half life t1/2(2)”; format: cell-based; settings: tested as the 3H-labelled form
# [20] = molecular target: T1, Neuropeptide Y receptor type 4; assay: as §2, with “life” for “life t1/2(2)”; format: cell-based; settings: tested as the 3H-labelled form
EC50 [1] [nM],Intrinsic activity [2],Intrinsic activity [3],Ki [4] [nM],Ki [5] [nM],Kb [6] [nM],Ki [7] [nM],T1/2 [8] [h],EC50 [9] [nM],Ki [10] [nM],Ki [11] [nM],Activity [12] [%],K [13] [min⁻¹],TIME [14] [h],K [15] [min⁻¹],K [16] [min⁻¹],T1/2 [17] [h],Ki [18] [nM],K [19] [min⁻¹],T1/2 [20] [h],SMILES
1.6,1.03,0.75,2,0.18,9.5,–,–,–,–,–,–,–,–,–,–,–,–,–,–,CC(C)C[C@H](NC(=O)[C@H](CCCNC(=N)N)NC(=O)[C@H](Cc1ccc(O)cc1)NC(=O)[C@H](N)CCCC[C@@H](N)C(=O)N[C@@H](Cc1ccc(O)cc1)C(=O)N[C@@H](CCCNC(=N)N)C(=O)N[C@@H](CC(C)C)C(=O)N[C@@H](CCCNC(=N)N)C(=O)N[C@@H](Cc1ccc(O)cc1)C(N)=O)C(=O)N[C@@H](CCCNC(=N)N)C(=O)N[C@@H](Cc1ccc(O)cc1)C(N)=O
4,1,0.76,6.3,0.32,–,0.87,4.82,14,400,420,10,0.0329,1.67,0.0467,0.0024,0.352,710,0.0085,1.36,CCC(=O)N[C@@H](CCCC[C@H](N)C(=O)N[C@@H](Cc1ccc(O)cc1)C(=O)N[C@@H](CCCNC(=N)N)C(=O)N[C@@H](CC(C)C)C(=O)N[C@@H](CCCNC(=N)N)C(=O)N[C@@H](Cc1ccc(O)cc1)C(N)=O)C(=O)N[C@@H](Cc1ccc(O)cc1)C(=O)N[C@@H](CCCNC(=N)N)C(=O)N[C@@H](CC(C)C)C(=O)N[C@@H](CCCNC(=N)N)C(=O)N[C@@H](Cc1ccc(O)cc1)C(N)=O
1.7,1.06,0.8,–,–,25.3,1.2,–,6.4,410,730,–,–,–,–,–,–,140,–,–,CC(C)C[C@H](NC(=O)[C@H](CCCNC(=N)N)NC(=O)[C@H](Cc1ccc(O)cc1)NC(=O)CCCCCCC(=O)N[C@@H](Cc1ccc(O)cc1)C(=O)N[C@@H](CCCN/C(N)=N/C(=O)NCCCCN)C(=O)N[C@@H](CC(C)C)C(=O)N[C@@H](CCCNC(=N)N)C(=O)N[C@@H](Cc1ccc(O)cc1)C(N)=O)C(=O)N[C@@H](CCCNC(=N)N)C(=O)N[C@@H](Cc1ccc(O)cc1)C(N)=O (I: Y[X2]LRY-NH2 / II: YRLRY-NH2; linker I:N-II:N via Suberoyl)
